Reference: ChEMBL document CHEMBL3232843, “Novel pyrrolidine diketopiperazines selectively inhibit melanoma cells via induction of late-onset apoptosis” (J Med Chem, 2014)
The source made the active and inactive calls. The calls are words filed in the database; no cut-off is given here.

Columns and labels:
[1] = target: T1, Protein deacetylase HDAC6 (Homo sapiens) (UniProt Q9UBN7); assay: Inhibition of HDAC6 (unknown origin) up to 100 uM
T1 sequence (whole entry): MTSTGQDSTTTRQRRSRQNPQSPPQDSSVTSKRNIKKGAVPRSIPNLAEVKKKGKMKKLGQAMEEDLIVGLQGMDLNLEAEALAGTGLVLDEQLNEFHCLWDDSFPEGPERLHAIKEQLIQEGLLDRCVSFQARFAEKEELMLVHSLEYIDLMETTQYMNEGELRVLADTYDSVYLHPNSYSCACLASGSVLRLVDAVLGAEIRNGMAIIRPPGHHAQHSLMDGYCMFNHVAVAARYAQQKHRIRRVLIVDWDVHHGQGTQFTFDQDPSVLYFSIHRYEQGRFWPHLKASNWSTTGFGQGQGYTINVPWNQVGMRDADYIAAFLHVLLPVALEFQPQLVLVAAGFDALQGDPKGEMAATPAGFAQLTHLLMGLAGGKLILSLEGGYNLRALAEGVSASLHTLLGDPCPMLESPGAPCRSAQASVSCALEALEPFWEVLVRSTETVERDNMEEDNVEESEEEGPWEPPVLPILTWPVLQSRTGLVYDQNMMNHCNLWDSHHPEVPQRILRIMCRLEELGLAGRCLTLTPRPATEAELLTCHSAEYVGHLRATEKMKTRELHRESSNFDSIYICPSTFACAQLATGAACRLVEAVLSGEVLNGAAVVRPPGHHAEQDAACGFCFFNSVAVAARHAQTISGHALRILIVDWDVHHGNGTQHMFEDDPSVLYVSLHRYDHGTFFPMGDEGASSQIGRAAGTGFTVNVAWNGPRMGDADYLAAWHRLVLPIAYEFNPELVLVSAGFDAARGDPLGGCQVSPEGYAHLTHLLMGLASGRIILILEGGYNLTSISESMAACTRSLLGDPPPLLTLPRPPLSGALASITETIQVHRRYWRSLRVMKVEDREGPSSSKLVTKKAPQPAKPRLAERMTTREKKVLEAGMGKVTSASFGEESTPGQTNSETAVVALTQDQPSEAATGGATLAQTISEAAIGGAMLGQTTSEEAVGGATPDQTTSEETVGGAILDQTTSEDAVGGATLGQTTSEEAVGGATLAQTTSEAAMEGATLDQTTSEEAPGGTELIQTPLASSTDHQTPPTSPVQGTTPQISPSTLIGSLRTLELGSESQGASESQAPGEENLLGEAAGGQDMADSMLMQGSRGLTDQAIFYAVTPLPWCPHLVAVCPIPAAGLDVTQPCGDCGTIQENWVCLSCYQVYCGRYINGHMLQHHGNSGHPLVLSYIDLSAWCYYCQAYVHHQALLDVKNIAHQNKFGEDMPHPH

[2] = target: Histone deacetylase 1 (Homo sapiens) (UniProt Q13547); assay: Inhibition of HDAC1 (unknown origin) up to 100 uM
Histone deacetylase 1 (Homo sapiens), sequence (Q13547 whole entry): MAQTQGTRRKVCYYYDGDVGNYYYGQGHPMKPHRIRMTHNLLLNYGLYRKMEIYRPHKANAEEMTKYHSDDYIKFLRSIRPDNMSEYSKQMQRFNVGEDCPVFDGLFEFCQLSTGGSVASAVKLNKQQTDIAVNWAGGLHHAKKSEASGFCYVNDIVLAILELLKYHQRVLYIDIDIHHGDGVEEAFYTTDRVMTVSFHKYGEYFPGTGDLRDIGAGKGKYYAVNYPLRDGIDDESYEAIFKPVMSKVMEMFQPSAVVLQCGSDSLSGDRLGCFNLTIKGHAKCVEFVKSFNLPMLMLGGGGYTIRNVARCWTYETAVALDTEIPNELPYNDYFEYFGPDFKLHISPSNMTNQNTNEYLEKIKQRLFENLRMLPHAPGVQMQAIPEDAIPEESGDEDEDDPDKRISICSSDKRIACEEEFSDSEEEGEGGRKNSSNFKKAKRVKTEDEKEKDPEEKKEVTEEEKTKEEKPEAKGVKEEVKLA

[3] = target: Histone deacetylase 2 (Homo sapiens) (UniProt Q92769); assay: Inhibition of HDAC2 (unknown origin) up to 100 uM
Histone deacetylase 2 (Homo sapiens), sequence (Q92769 whole entry): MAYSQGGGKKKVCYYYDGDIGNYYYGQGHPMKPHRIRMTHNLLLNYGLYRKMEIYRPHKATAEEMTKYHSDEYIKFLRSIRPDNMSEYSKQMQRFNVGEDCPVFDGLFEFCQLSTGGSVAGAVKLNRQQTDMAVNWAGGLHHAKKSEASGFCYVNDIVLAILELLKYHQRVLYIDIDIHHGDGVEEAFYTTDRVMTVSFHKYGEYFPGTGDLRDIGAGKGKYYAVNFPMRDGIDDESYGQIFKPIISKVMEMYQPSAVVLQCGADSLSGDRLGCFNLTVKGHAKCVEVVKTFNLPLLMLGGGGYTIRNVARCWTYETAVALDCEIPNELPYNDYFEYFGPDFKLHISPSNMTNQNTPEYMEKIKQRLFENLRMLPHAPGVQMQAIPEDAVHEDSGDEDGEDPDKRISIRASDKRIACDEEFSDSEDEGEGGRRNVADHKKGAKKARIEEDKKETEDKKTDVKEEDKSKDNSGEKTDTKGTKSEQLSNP

[4] = tested on: M14; assay: Cytotoxicity against human M14 cells assessed as cell viability after 48 hrs using bis-AAF-R110 as substrate by ApoTox-Glo triplex assay; assay type: functional, cell-based
In short: (§1)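 M14 cells, 1250 per well, in serum-free DMEM, settled 4 h, then given 1:3 serial dilutions. Ionomycin, terfenadine and panobinostat were the controls. Incubated 4, 24, 48 or 72 h at 37 °C. A reagent containing 400 µM GF-AFC (live-cell protease, ex 400/em 505 nm) and 400 µM bis-AAF-R110 (dead-cell protease, ex 485/em 520 nm) was applied for 30 min at 37 °C. Caspase-Glo 3/7 (DEVD) luminescence was then read after 30 min at room temperature.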

[5] = tested on: M14; assay: Cytotoxicity against human M14 cells assessed as cell viability after 48 hrs using GF-AFC as substrate by ApoTox-Glo triplex assay; assay type: functional, cell-based; in short: as §1
[6] = tested on: M14; assay: Induction of apoptosis human M14 cells assessed as caspase activity at 100 uM after 72 hrs using DEVD peptide as substrate by ApoTox-Glo triplex assay; assay type: functional, cell-based; in short: as §1
[7] = tested on: M14; assay: Induction of apoptosis human M14 cells assessed as caspase activity at 100 uM after 48 hrs using DEVD peptide as substrate by ApoTox-Glo triplex assay relative to control; assay type: functional
In short: (§2)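 M14 #5 cells, 1250 per well in serum-free DMEM, pre-incubated 4 h at 37 °C, 5% CO2. Compounds added as 1:3 serial dilutions; incubated 4, 24, 48 and 72 h. Per time point, a reagent containing 400 µM GF-AFC (live-cell protease) and 400 µM bis-AAF-R110 (dead-cell protease) was added for 30 min at 37 °C, then fluorescence was read. Caspase-Glo 3/7 was added next, 30 min at room temperature, then luminescence.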

[8] = tested on: M14; assay: Induction of apoptosis human M14 cells assessed as caspase activity at 100 uM after 24 hrs using DEVD peptide as substrate by ApoTox-Glo triplex assay relative to control; assay type: functional; in short: as §2
[9] = tested on: M14; assay: Cytotoxicity against human M14 cells assessed as cell viability at 100 uM after 4 hrs using bis-AAF-R110 as substrate by ApoTox-Glo triplex assay; assay type: functional, cell-based; in short: as §1
[10] = tested on: M14; assay: Induction of apoptosis human M14 cells assessed as caspase activity at 100 uM after 4 hrs using DEVD peptide as substrate by ApoTox-Glo triplex assay; assay type: functional, cell-based; in short: as §1
[11] = tested on: M14; assay: Cytotoxicity against human M14 cells assessed as cell viability at 100 uM after 4 hrs using GF-AFC as substrate by ApoTox-Glo triplex assay; assay type: functional, cell-based; in short: as §1
[12] = tested on: M14; assay: Cytotoxicity against human M14 cells assessed as cell viability at 100 uM after 48 hrs by CellTiter-Glo luminescence assay; assay type: functional, cell-based
In short: (§3)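 M14 cells, 1250 per well, in serum-free DMEM. Compounds given in 10-point 1:3 dilution series starting at 100 µM; controls were gefitinib, doxorubicin and ionomycin. Incubated at 37 °C, 5% CO2. CellTiter-Glo luminescence read at 4, 24, 48 and 72 h. Viability normalized to media-only wells and 1% DMSO-treated wells.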

[13] = tested on: M14; assay: Cytotoxicity against human M14 cells assessed as cell viability at 100 uM after 24 hrs by CellTiter-Glo luminescence assay; assay type: functional, cell-based; in short: as §3
[14] = tested on: M14; assay: Cytotoxicity against human M14 cells assessed as cell viability at 100 uM after 4 hrs by CellTiter-Glo luminescence assay; assay type: functional, cell-based; in short: as §3
[15] = Cytotoxicity against mouse B16F10 cells expressing p53 mutant at 10 uM after 48 hrs by hexosaminidase assay; assay type: functional; conditions: B16-F10, 48 h
In short: (§4)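 SK-MEL-28 or B16/F10 cells plated in 96-well plates, grown overnight, then treated with 0–50 µM compound for 48 h. Cells washed with PBS, given hexosaminidase substrate for 30 min at 37 °C, then developer. Absorbance read at 405 nm. Percent viability = treated/control absorbance × 100.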

[16] = tested on: SK-MEL-28; assay: Cytotoxicity against human SK-MEL-28 cells expressing B-raf V600E mutant at 10 uM after 48 hrs by hexosaminidase assay; assay type: functional; conditions: SK-MEL-28, 48 h; in short: as §4
[17] = (§5) Cytotoxicity against mouse B16F10 cells expressing p53 mutant after 48 hrs by hexosaminidase assay; assay type: functional, cell-based; conditions: B16-F10, 48 h; in short: as §4
[18] = tested on: B16-F10; assay: as §5; assay type: functional, cell-based; in short: as §4
[19] = tested on: SK-MEL-28; assay: Cytotoxicity against human SK-MEL-28 cells expressing B-raf V600E mutant after 48 hrs by hexosaminidase assay; assay type: functional, cell-based; in short: as §4
[20] = tested on: A549; assay: Cytotoxicity against human A549 cells after 72 hrs by CellTiter-Glo luminescence assay; assay type: functional, cell-based; conditions: A549, 72 h
In short: (§6)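 1250 cells per well in serum-free medium (F12 for CHO-K1 and A549, DMEM for M14). Compounds given as 10-point 1:3 serial dilutions from a 300 µM stock, plus a gefitinib control. Incubated 72 h at 37 °C, 5% CO2. CellTiter-Glo added for 15 min at room temperature, then luminescence read. Viability normalized to media-only wells (0%) and 1% DMSO wells (100%). Run in triplicate.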

[21] = Cytotoxicity against CHOK1 cells after 72 hrs by CellTiter-Glo luminescence assay; assay type: cell-based; conditions: Cricetulus griseus, CHO-K1, 72 h; in short: as §6
[22] = tested on: M14; assay: Cytotoxicity against human M14 cells after 72 hrs by CellTiter-Glo luminescence assay; assay type: functional, cell-based; conditions: for IC50: M14, 72 h; in short: as §6
[23] = tested on: CHO-K1; assay: Selectivity ratio of IC50 for human M14 cells over IC50 for CHOK1 cells; assay type: functional
In short: (§7)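 Ratio of 72 h CellTiter-Glo IC50 values between the stated cell lines. Each IC50 comes from a 10-point 1:3 dose–response series and is the mean of three experiments ± standard deviation.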

[24] = tested on: A549; assay: Selectivity ratio of IC50 for human M14 cells over IC50 for human A549 cells; assay type: functional; in short: as §7

SMILES: O=C1NC[C@H](Cc2ccccc2)N(C[C@@H]2CCCN2C[C@@H](CC2CCCCC2)N2C[C@H](Cc3ccc(O)cc3)N(CCc3ccccc3)C(=O)C2=O)C1=O
- inhibition [1]: inactive
- inhibition [2]: inactive
- inhibition [3]: inactive
- Activity [4]: Dose-dependent effect
- Activity [5]: Dose-dependent effect
- Activity [6]: inactive
- Activity [7]: 400%
- Activity [8]: 550%
- Activity [9]: inactive
- Activity [10]: inactive
- Activity [11]: inactive
- Activity [12]: Active
- Activity [13]: Active
- Activity [14]: inactive
- inhibition at 10 µM [15]: 100%
- inhibition at 10 µM [16]: 100%
- IC50 [17]: 2.7 µM
- inhibition [18]: Dose-dependent effect
- inhibition [19]: Dose-dependent effect
- IC50 ([19]; SK-MEL-28, 48 h): 0.56 µM
- IC50 [20]: > 100 µM
- IC50 [21]: > 100 µM
- inhibition [22]: Dose-dependent effect
- IC50 [22]: 3.6 µM

SMILES: CCC[C@H]1CNC(=O)C(=O)N1C[C@@H]1CCCN1C[C@@H](CC1CCCCC1)N1C[C@H](Cc2ccc(O)cc2)N(CCc2ccccc2)C(=O)C1=O
- Ratio IC50 [23]: >10
- Ratio IC50 [24]: 5
- IC50 [20]: 52 µM
- IC50 [21]: > 100 µM
- IC50 [22]: 8.8 µM
